# Molecular target: DlRBL (Dicentrarchus labrax rhamnose-binding lectin) (Dicentrarchus labrax, UniProt A0A8P4K6Y8)
# Test: inhibition of hemagglutination of rabbit erythrocytes by purified lectin
# Assay type: biochemical
# Details: TBS pH 7.4, 5 mM CaCl2; 1% rabbit erythrocytes
# In short: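 Purified lectin (250 μg/ml stock, dialysed in TBS) was serially 2-fold diluted in TBS with 0.1% gelatin. Inhibitor series of monosaccharides, disaccharides and yeast mannan were used at decreasing concentrations starting from 100 mM. Rabbit erythrocytes were washed three times in PBS and suspended at 1% in TBS-gelatin, then added in equal volume. Agglutination was scored after 1 h at 37°C.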
structure (smiles),measurement,value
OC[C@H]1OC(O)[C@H](O)[C@@H](O)[C@H]1O (stereo partly drawn) [D-galactose],Minimum inhibitory concentration,70.0 mM

# Source: PMC4607264 (Developmental and comparative immunology, 2014)
